# NSD2 inh = NSD2 histone methyltransferase inhibitors, primary screen, biochemical, AlphaScreen, single concentration, set 2; Histone-lysine N-methyltransferase NSD2 (Homo sapiens), O96028; NSD2 peptide methylation, 120 min; inhibition, % at 12.5 µM; hit rate 0.54% among 310,000; AID 743445, 2014
# SR-BI HDL uptake = inhibitors of SR-BI mediated HDL lipid uptake, primary screen, ldlA[mSR-BI] cells, fluorescence, single point | inhibition, % at 12.5 µM | hit rate 0.96% among 320,000 | ldlA[mSR-BI] CHO cells, DiI-HDL uptake fluorescence, 3 h | Scavenger receptor class B member 1 (Mus musculus), Q61009;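 active = mean replicate inhibition of at least 70% and a set share of replicates each scoring 70 or more; inconclusive = meets just one of the two criteria; inactive = fails both criteria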
# SR-BI uptake up = activators of SR-BI mediated DiI-HDL uptake, primary screen, ldlA[mSR-BI] CHO cells, DiI fluorescence | 3 h; 100 = double the neutral-control signal | activation, % at 12.5 µM | hit rate 0.096% among 320,000 | AID 504775, 2011;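 active = mean replicate activation of at least 60% and every replicate at or above 60%; inconclusive = mean or all-replicate condition met, but not both; inactive = mean below 60% and not all replicates reaching 60%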
#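 Assay system: LDL receptor-deficient CHO ldlA cells overexpressing murine SR-BI / Medium: BSA-supplemented, HEPES-buffered Ham's F12, pH 7.4 / Probe or stimulus: DiI-labelled HDL at 10 µg/mL final / Timing: compound with DiI-HDL co-incubation, 3 h at 37 °C / Technique: bottom-read cell fluorescence after medium removal, ex 550/em 595 nm / Measure: HDL uptake via cellular fluorescence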
# dFosB act-1 = activators of delta FosB homodimer, primary screen, biochemical, fluorescence polarization, TAMRA-CDK5 oligo, single point. Protein FosB (Mus musculus), P13346. purified delta FosB; percent of positive-control signal above neutral wells. activation, % at 25 µM. hit rate 0.99% among 340,000;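 active = mean activation above about 17%, with every replicate also reaching it, limit read from the data, passing the limit was not always enough; inconclusive = only one of the two conditions met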
# DYRK1A inh = rat Dyrk1A kinase inhibitors, primary screen, biochemical, single point, plate reader. Dual specificity tyrosine-phosphorylation-regulated kinase 1A (Rattus norvegicus), Q63470. ADP-Glo luminescence, NFATc1 peptide. inhibition, % at 12.5 µM. hit rate 0.43% among 310,000. AID 504441, 2011
# CDK5 p35 inh = inhibitors of human CDK5/p35 kinase, primary screen, biochemical, single concentration; Cyclin-dependent kinase 5 (Homo sapiens) + Cyclin-dependent kinase 5 activator 1 (Homo …; Recombinant CDK5/p35, ADP-Glo luminescence, 60 min; inhibition, % at 10 µM; hit rate 0.01% among 330,000;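 active = highest replicate inhibition of at least 50% and at least 75% of replicates reaching 50%; inconclusive = only one of the two criteria met; inactive = both criteria failed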
# dFosB act-2 = activators of mouse delta FosB DNA binding, confirmation, biochemical, fluorescence polarization, TAMRA-CDK5 oligo, cherry-picked samples; shares compounds with dFosB act-1; purified delta FosB; normalised: neutral wells 0, positive control 100; activation, % at 24.9 µM; 2,400 tested, under 10 active;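 active = highest replicate activation at or above 34% and every replicate reaching that threshold; inconclusive = meets only one of the two criteria; inactive = meets neither criterion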;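 also: higher polarization means more probe DNA bound by delta FosB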
# Numbers stand for hits; . = inactive; ? = inconclusive; / = no result given. A selection: hits, their analogues and other compounds. The true share with any hit is near 2.5%. Rule as the data show it, unless noted: active = inhibition above about 50%; inactive = the rest.
SMILES,NSD2 inh,SR-BI HDL uptake,SR-BI uptake up,dFosB act-1,DYRK1A inh,CDK5 p35 inh,dFosB act-2
CN1CCN(c2nc(-c3ccccc3)ncc2S(=O)(=O)c2ccccc2)CC1,.,.,.,.,.,.,/
NC1=C(c2ccc([N+](=O)[O-])cc2)C(=O)CO1,.,.,.,.,.,.,/
O=C(NNC(=O)c1ccc(NC(=O)c2ccccc2)cc1)Nc1ccccc1,.,.,.,25,.,.,.
Cc1nn(Cc2ccccc2Cl)c(C)c1NC(=O)c1ccn(C)n1,.,.,.,.,.,.,/
CCOc1cc(/C=N/N=C(\N)c2nonc2N)cc(Br)c1OCc1cccc2ccccc12,.,.,.,40.7,.,.,.
O=C(NC(=S)N1CCN(c2ccccc2)CC1)c1c(F)cccc1F,.,.,.,.,.,.,/
CNc1c(NS(=O)(=O)c2ccc(Br)cc2)c(=O)oc2ccccc12,.,/,/,99,.,.,.
COC1=C(Nc2ccc(O)cc2)C(=O)c2ccccc2C1=O,.,.,.,.,.,.,/
COc1ccc(-c2c(C)cc3oc(=O)cc(-c4ccccc4)c3c2C)cc1,/,.,.,.,.,.,/
COc1ccc2nc(NC(=O)Nc3ccccc3OC)sc2c1,.,.,.,.,.,.,/
Cc1cc(C)c(-c2cc(NC(=O)COC(=O)c3ccc(C#N)cc3)n(-c3ccccc3)n2)cc1C,.,.,.,.,.,.,/
COc1ccc(-c2ccc3c(N)c(C(=O)c4ccc(OC)c(OC)c4)sc3n2)cc1,.,.,.,30,.,.,.
O=c1c(C=NCC2CCCO2)c(-c2ccccc2)[nH]n1-c1ccc([N+](=O)[O-])cc1 (stereo unspecified),.,/,/,.,.,.,/
O=C(NNC(=O)c1ccc(NC(=O)c2ccccc2)cc1)c1ccc(F)cc1,.,.,.,39,.,.,.
O=C(O)c1ccc(N/N=C/C=C/c2ccccc2[N+](=O)[O-])cc1,/,.,.,.,.,.,/
O=C(CSc1ccc(-c2ccc(-n3cccn3)cc2)nn1)Nc1ccccc1F,.,.,.,25,.,.,.
Cc1cc(C(=O)COC(=O)/C=C/c2cccc(Br)c2)c(C)n1C,.,.,.,.,.,.,/
CN(C)C=Nc1ncc2c3ccccc3n(CCN(C)C)c2c1C#N,.,.,.,33,.,.,.
O=C(NCC1CCCN1S(=O)(=O)c1cccs1)C(=O)Nc1cccc(F)c1 (stereo unspecified),.,.,.,.,.,.,/
COc1cccc(CN2CC(C(=O)NCCN3CCOCC3)CCC2=O)c1 (stereo unspecified),.,.,.,.,.,.,/
CC(C)(C)NC(=O)CN(C(=O)Cn1nnc(-c2ccc(Cl)cc2)n1)C1CCN(Cc2ccccc2)CC1,/,.,.,26,.,.,.
O=C(COC(=O)c1cccnc1Nc1cccc(C(F)(F)F)c1)NCc1ccc2c(c1)OCO2,.,.,.,19.1,.,.,.
COc1ccc(C(=O)Nc2ccccc2-c2nnn(CC(=O)NCc3ccco3)n2)cc1,.,.,.,.,.,.,/
Cc1ccccc1C(=O)Nc1cccc(NC(=S)NC(=O)c2cccs2)c1,.,.,/,50,.,.,.
O=C(CC1S/C(=N/N=C/c2cccs2)NC1=O)Nc1ccccc1F (stereo unspecified),.,80,.,32,.,.,.
Fc1ccc(-c2noc(-c3ccc4c(c3)CCO4)n2)cc1,.,.,.,28,.,.,.
O=C(CSc1nc2ccccc2c(=O)n1Cc1ccc(Cl)cc1)NCc1cccs1,.,.,.,26.8,.,.,.

# From PubChem
